ChEMBL document CHEMBL1124553, “Brain-specific chemical delivery systems for beta-lactam antibiotics. In vitro and in vivo studies of some dihydropyridine and dihydroisoquinoline derivatives of benzylpenicillin in rats” (J Med Chem, 1989)
One block for each compound: values may come before it.

How the values were obtained:
[1] = Half-life for disappearance of compound from dog whole blood; format: ADME, organism-based, Canis lupus familiaris
Summary of the method: (§1)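 Freshly collected whole blood, or 10% w/v brain homogenate in pH 7.4 phosphate buffer (ionic strength 0.15), was prewarmed to 37 °C. Compound was spiked from an 8 mM DMSO stock to 40 µM final. Timed samples were quenched in 8% DMSO/acetonitrile, centrifuged, filtered and analyzed by reversed-phase C8 HPLC with UV detection. K came from linear regression of log peak height versus time, with t1/2 derived from it. Values are mean ± SE of three determinations in different animal samples.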

[2] = Half-life for disappearance of compound from human whole blood; format: ADME, organism-based; summary of the method: as §1
[3] = Half-life for disappearance of compound from rabbit 10% brain homogenate; format: ADME, Oryctolagus cuniculus; summary of the method: as §1
[4] = Half-life for disappearance of compound from rabbit whole blood; format: ADME, organism-based, Oryctolagus cuniculus; summary of the method: as §1
[5] = Half-life for disappearance of compound from rat 10% brain homogenate; format: ADME; summary of the method: as §1
[6] = Half-life for disappearance of compound from rat whole blood; format: ADME, organism-based; summary of the method: as §1
Canis familiaris = organism: Canis familiaris; experiment: Pseudo first-order rate constant (K) for disappearance of compound from dog whole blood; format: ADME, organism-based, Canis lupus familiaris; summary of the method: as §1
Homo sapiens = organism: Homo sapiens; experiment: Pseudo first-order rate constant (K) for disappearance of compound from human whole blood; format: ADME, organism-based; summary of the method: as §1
Oryctolagus cuniculus [7] = organism: Oryctolagus cuniculus; experiment: Pseudo first-order rate constant (K) for disappearance of compound from rabbit 10% brain homogenate; format: ADME
Summary of the method: (§2)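 Freshly collected whole blood (rat trunk blood; rabbit) or 10% w/v brain homogenate made in pH 7.4 phosphate buffer (μ = 0.15), prewarmed to 37 °C. Compound added from 8 mM DMSO stock to a final 40 μM. Timed 0.3 mL samples were quenched in 8% DMSO/acetonitrile, centrifuged, filtered and analysed by reversed-phase C8 HPLC-UV. K came from linear regression of log peak height versus time; n=3 animal samples.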

Oryctolagus cuniculus [8] = organism: Oryctolagus cuniculus; experiment: Pseudo first-order rate constant (K) for disappearance of compound from rabbit whole blood; format: ADME, organism-based; summary of the method: as §2
Rattus norvegicus [9] = organism: Rattus norvegicus; experiment: Pseudo first-order rate constant (K) for disappearance of compound from rat 10% brain homogenate; format: ADME; summary of the method: as §2
[10] = Pseudo first-order rate constant (K) for disappearance of compound from rat whole blood; format: ADME, tissue-based; summary of the method: as §2
Rattus norvegicus [11] = organism: Rattus norvegicus; experiment: Half-life for disappearance of compound from rat whole blood; Compound was unstable; format: ADME, organism-based; details: in vitro; summary of the method: as §1
Rattus norvegicus [12] = organism: Rattus norvegicus; experiment: Pseudo first-order rate constant (K) for disappearance of compound from rat whole blood; Compound was unstable; format: ADME, organism-based; summary of the method: as §2
Rattus norvegicus [13] = experiment: Concentration of compound in rat kidney after intravenous injection of 20 mg/kg benzyl-penicillin after 1 min; format: functional, organism-based; set-up: dose 20 mg/kg
Summary of the method: (§3)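 Male Sprague-Dawley rats (200-250 g), conscious, received 60 µmol/kg (equimolar to 20 mg/kg benzylpenicillin) by tail-vein injection. Benzylpenicillin K was given in water/ethanol/propylene glycol, and the delivery systems in ethanol:propylene glycol 7:3, at 20 mg/mL. Rats were decapitated at set times (4-6 per point), with trunk blood heparinized and brain, kidney, liver and lung frozen. Benzylpenicillin was measured by disk microbioassay (Bacillus subtilis ATCC 6633) after >5-volume sterile-water dilution or homogenization, against matrix calibration curves; assay limit 0.05 µg/mL.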

Rattus norvegicus [14] = experiment: Concentration of compound in rat kidney after intravenous injection of 20 mg/kg benzyl-penicillin after 20 min; format: functional, organism-based; set-up: dose 20 mg/kg; summary of the method: as §3
Rattus norvegicus [15] = experiment: Concentration of compound in rat kidney after intravenous injection of 20 mg/kg benzyl-penicillin after 3 min; format: functional, organism-based; set-up: dose 20 mg/kg; summary of the method: as §3
Rattus norvegicus [16] = experiment: Concentration of compound in rat kidney after intravenous injection of 20 mg/kg benzyl-penicillin after 40 min; format: functional, organism-based; set-up: dose 20 mg/kg; summary of the method: as §3
Rattus norvegicus [17] = experiment: Concentration of compound in rat kidney after intravenous injection of 20 mg/kg benzyl-penicillin after 5 min; format: functional, organism-based; set-up: dose 20 mg/kg; summary of the method: as §3
Rattus norvegicus [18] = experiment: Concentration of compound in rat kidney after intravenous injection of 20 mg/kg benzyl-penicillin after 60 min; format: functional, organism-based; set-up: dose 20 mg/kg; summary of the method: as §3
Rattus norvegicus [19] = experiment: Concentration of compound in rat kidney after intravenous injection of 20 mg/kg benzyl-penicillin after 10 min; format: functional, organism-based; set-up: dose 20 mg/kg; summary of the method: as §3
Rattus norvegicus [20] = experiment: Concentration of compound in rat liver after intravenous injection of 20 mg/kg benzyl-penicillin after 1 min; format: functional, organism-based; set-up: dose 20 mg/kg; summary of the method: as §3
Rattus norvegicus [21] = experiment: Concentration of compound in rat liver after intravenous injection of 20 mg/kg benzyl-penicillin after 10 min; format: functional, organism-based; set-up: dose 20 mg/kg; summary of the method: as §3
Rattus norvegicus [22] = experiment: Concentration of compound in rat liver after intravenous injection of 20 mg/kg benzyl-penicillin after 20 min; format: functional, organism-based; set-up: dose 20 mg/kg; summary of the method: as §3
Rattus norvegicus [23] = experiment: Concentration of compound in rat liver after intravenous injection of 20 mg/kg benzyl-penicillin after 3 min; format: functional, organism-based; set-up: dose 20 mg/kg; summary of the method: as §3
Rattus norvegicus [24] = experiment: Concentration of compound in rat liver after intravenous injection of 20 mg/kg benzyl-penicillin after 40 min; format: functional, organism-based; set-up: dose 20 mg/kg; summary of the method: as §3
Rattus norvegicus [25] = experiment: Concentration of compound in rat liver after intravenous injection of 20 mg/kg benzyl-penicillin after 5 min; format: functional, organism-based; set-up: dose 20 mg/kg; summary of the method: as §3
Rattus norvegicus [26] = experiment: Concentration of compound in rat blood after intravenous injection of 20 mg/kg benzyl-penicillin after 1 min; format: functional, organism-based; set-up: dose 20 mg/kg; summary of the method: as §3
Rattus norvegicus [27] = experiment: Concentration of compound in rat blood after intravenous injection of 20 mg/kg benzyl-penicillin after 10 min; format: functional, organism-based; set-up: dose 20 mg/kg; summary of the method: as §3
Rattus norvegicus [28] = experiment: Concentration of compound in rat blood after intravenous injection of 20 mg/kg benzyl-penicillin after 20 min; format: functional, organism-based; set-up: dose 20 mg/kg; summary of the method: as §3
Rattus norvegicus [29] = experiment: Concentration of compound in rat blood after intravenous injection of 20 mg/kg benzyl-penicillin after 3 min; format: functional, organism-based; set-up: dose 20 mg/kg; summary of the method: as §3
Rattus norvegicus [30] = experiment: Concentration of compound in rat blood after intravenous injection of 20 mg/kg benzyl-penicillin after 40 min; format: functional, organism-based; set-up: dose 20 mg/kg; summary of the method: as §3
Rattus norvegicus [31] = experiment: Concentration of compound in rat blood after intravenous injection of 20 mg/kg benzyl-penicillin after 5 min; format: functional, organism-based; set-up: dose 20 mg/kg; summary of the method: as §3
Rattus norvegicus [32] = experiment: Concentration of compound in rat blood after intravenous injection of 20 mg/kg benzyl-penicillin after 60 min; format: functional, organism-based; set-up: dose 20 mg/kg; summary of the method: as §3
Rattus norvegicus [33] = experiment: Concentration of compound in rat brain after intravenous injection of 20 mg/kg benzyl-penicillin after 1 min; format: functional, organism-based; set-up: dose 20 mg/kg; summary of the method: as §3
Rattus norvegicus [34] = experiment: Concentration of compound in rat brain after intravenous injection of 20 mg/kg benzyl-penicillin after 10 min; format: functional, organism-based; set-up: dose 20 mg/kg; summary of the method: as §3
Rattus norvegicus [35] = experiment: Concentration of compound in rat brain after intravenous injection of 20 mg/kg benzyl-penicillin after 20 min; format: functional, organism-based; set-up: dose 20 mg/kg; summary of the method: as §3
Rattus norvegicus [36] = experiment: Concentration of compound in rat brain after intravenous injection of 20 mg/kg benzyl-penicillin after 3 min; format: functional, organism-based; set-up: dose 20 mg/kg; summary of the method: as §3
Rattus norvegicus [37] = experiment: Concentration of compound in rat brain after intravenous injection of 20 mg/kg benzyl-penicillin after 40 min; format: functional, organism-based; set-up: dose 20 mg/kg; summary of the method: as §3
Rattus norvegicus [38] = experiment: Concentration of compound in rat brain after intravenous injection of 20 mg/kg benzyl-penicillin after 5 min; format: functional, organism-based; set-up: dose 20 mg/kg; summary of the method: as §3
Rattus norvegicus [39] = experiment: Concentration of compound in rat liver after intravenous injection of 20 mg/kg benzyl-penicillin after 60 min; format: functional, organism-based; set-up: dose 20 mg/kg; summary of the method: as §3
Rattus norvegicus [40] = experiment: Concentration of compound in rat lung after intravenous injection of 20 mg/kg benzyl-penicillin after 1 min; format: functional, organism-based; set-up: dose 20 mg/kg; summary of the method: as §3
Rattus norvegicus [41] = experiment: Concentration of compound in rat lung after intravenous injection of 20 mg/kg benzyl-penicillin after 10 min; format: functional, organism-based; set-up: dose 20 mg/kg; summary of the method: as §3
Rattus norvegicus [42] = experiment: Concentration of compound in rat lung after intravenous injection of 20 mg/kg benzyl-penicillin after 20 min; format: functional, organism-based; set-up: dose 20 mg/kg; summary of the method: as §3
Rattus norvegicus [43] = experiment: Concentration of compound in rat lung after intravenous injection of 20 mg/kg benzyl-penicillin after 3 min; format: functional, organism-based; set-up: dose 20 mg/kg; summary of the method: as §3
Rattus norvegicus [44] = experiment: Concentration of compound in rat lung after intravenous injection of 20 mg/kg benzyl-penicillin after 40 min; format: functional, organism-based; set-up: dose 20 mg/kg; summary of the method: as §3
Rattus norvegicus [45] = experiment: Concentration of compound in rat lung after intravenous injection of 20 mg/kg benzyl-penicillin after 5 min; format: functional, organism-based; set-up: dose 20 mg/kg; summary of the method: as §3
Rattus norvegicus [46] = experiment: Concentration of compound in rat lung after intravenous injection of 20 mg/kg benzyl-penicillin after 60 min; format: functional, organism-based; set-up: dose 20 mg/kg; summary of the method: as §3
Rattus norvegicus [47] = experiment: Concentration of compound in rat brain after intravenous injection of 20 mg/kg benzyl-penicillin after 60 min; format: functional, organism-based; set-up: dose 20 mg/kg; summary of the method: as §3

- half-life [1]: 11.5 min
- half-life [2]: 6.7 min
- half-life [3]: 16.7 min
- half-life [4]: 2 min
- half-life [5]: 28.2 min
- half-life [6]: 1.6 min
- K (Canis familiaris): 0.061 min⁻¹
- K (Homo sapiens): 0.105 min⁻¹
- K (Oryctolagus cuniculus [7]): 0.043 min⁻¹
- K (Oryctolagus cuniculus [8]): 0.33 min⁻¹
- K (Rattus norvegicus [9]): 0.025 min⁻¹
- K [10]: 0.435 min⁻¹
SMILES: C[n+]1cccc(C(=O)OCCOC(=O)C2N3C(=O)C(NC(=O)Cc4ccccc4)C3SC2(C)C)c1.[I-] (centres undefined)

- half-life [1]: 4.1 min
- half-life [2]: 16.2 min
- half-life [3]: 4 min
- half-life [4]: 0.8 min
- half-life [5]: 2.4 min
- T1/2 (Rattus norvegicus [11]): Unstable
- K (Rattus norvegicus [12]): Unstable
- K (Canis familiaris): 0.168 min⁻¹
- K (Homo sapiens): 0.043 min⁻¹
- K (Oryctolagus cuniculus [7]): 0.174 min⁻¹
- K (Oryctolagus cuniculus [8]): 0.903 min⁻¹
- K (Rattus norvegicus [9]): 0.296 min⁻¹
SMILES: CN1C=CCC(C(=O)OCCOC(=O)C2N3C(=O)C(NC(=O)Cc4ccccc4)C3SC2(C)C)=C1 (centres undefined)
- Concentration (Rattus norvegicus [13]): 37.9 µg/mL
- Concentration (Rattus norvegicus [14]): 10.3 µg/mL
- Concentration (Rattus norvegicus [15]): 56.4 µg/mL
- Concentration (Rattus norvegicus [16]): 3.4 µg/mL
- Concentration (Rattus norvegicus [17]): 54.6 µg/mL
- Concentration (Rattus norvegicus [18]): 2.1 µg/mL
- Concentration (Rattus norvegicus [19]): 30.3 µg/mL
- Concentration (Rattus norvegicus [20]): 11.1 µg/mL
- Concentration (Rattus norvegicus [21]): 11.4 µg/mL
- Concentration (Rattus norvegicus [22]): 4.7 µg/mL
- Concentration (Rattus norvegicus [23]): 10.9 µg/mL
- Concentration (Rattus norvegicus [24]): 1.5 µg/mL
- Concentration (Rattus norvegicus [25]): 12.6 µg/mL
- Concentration (Rattus norvegicus [26]): 22.7 µg/mL
- Concentration (Rattus norvegicus [27]): 5.6 µg/mL
- Concentration (Rattus norvegicus [28]): 1.9 µg/mL
- Concentration (Rattus norvegicus [29]): 9 µg/mL
- Concentration (Rattus norvegicus [30]): 0.7 µg/mL
- Concentration (Rattus norvegicus [31]): 10.7 µg/mL
- Concentration (Rattus norvegicus [32]): 0.3 µg/mL
- Concentration (Rattus norvegicus [33]): 8.8 µg/mL
- Concentration (Rattus norvegicus [34]): 3.9 µg/mL
- Concentration (Rattus norvegicus [35]): 2.4 µg/mL
- Concentration (Rattus norvegicus [36]): 3.5 µg/mL
- Concentration (Rattus norvegicus [37]): 1.1 µg/mL
- Concentration (Rattus norvegicus [38]): 3.7 µg/mL
- Concentration (Rattus norvegicus [39]): 0.6 µg/mL
- Concentration (Rattus norvegicus [40]): 37.7 µg/mL
- Concentration (Rattus norvegicus [41]): 24.5 µg/mL
- Concentration (Rattus norvegicus [42]): 7.2 µg/mL
- Concentration (Rattus norvegicus [43]): 32.4 µg/mL
- Concentration (Rattus norvegicus [44]): 5 µg/mL
- Concentration (Rattus norvegicus [45]): 31.2 µg/mL
- Concentration (Rattus norvegicus [46]): 2.8 µg/mL
- Concentration (Rattus norvegicus [47]): 0.7 µg/mL
